Paper PMC8448143 (Antimicrobial Agents and Chemotherapy, 2021)
“Also recorded” adds a separate entry of the source. Where two headings read alike, the source gives them in different places.

Columns and labels:
[1] = test system: SARS-CoV-2 (2019-nCoV/USA-WA1/2020); experiment: SARS-CoV-2 antiviral assay; type: cell-based; conditions: Vero E6 cells; CC50/EC50
in vitro [2] = conditions: African green monkey
[3] = test system: SARS-CoV-2 (2019-nCoV/USA-WA1/2020); experiment: SARS-CoV-2 antiviral assay; type: cell-based; conditions: for EC90: Severe acute respiratory syndrome coronavirus 2, in Homo sapiens, 48 h; for Selectivity index: CC50/EC50
in vitro [4] = conditions: human
[5] = test system: SARS-CoV-2 (2019-nCoV/USA-WA1/2020); experiment: SARS-CoV-2 antiviral assay; type: cell-based; conditions: for Selectivity index: Huh7.5 cells, CC50/EC50
human coronavirus 229E = experiment: microbe, parasite or virus in culture; type: cell-based; conditions: MRC5, 72 h
in vitro [6] = conditions: both, human, plasma
[7] = test system: SARS-CoV-2 (2019-nCoV/USA-WA1/2020); experiment: SARS-CoV-2 antiviral assay; type: cell-based; conditions: for Selectivity index: Caco-2 cells, CC50/EC50; for EC50 / EC90: Severe acute respiratory syndrome coronavirus 2, Caco-2, 48 h
[8] = Seven-day oral pharmacokinetics and tolerability in Syrian hamsters; type: in vivo
Outline: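 Syrian hamsters in groups of 3 received vehicle or test compound by oral gavage every 12 h for 7 days, at 16.9 or 13.2 mg/kg body weight. Plasma levels of the prodrug and its nucleoside metabolite were followed after dosing. Animals were monitored for adverse clinical signs.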

in vitro [9] = experiment: in vitro
[10] = test system: SARS-CoV-2 (2019-nCoV/USA-WA1/2020); experiment: SARS-CoV-2 antiviral assay; type: cell-based; conditions: for Selectivity index: Calu-3 cells, CC50/EC50
in vitro [11] = conditions: human; remark: listed apart in the source
in vitro [12] = conditions: human; remark: listed apart in the source
in vitro [13] = conditions: human; remark: listed apart in the source
[14] = cited from earlier work
[15] = ex vivo; cited from earlier work
SARS-CoV-2 [16] = conditions: human alveolar epithelial (HAE) cells; cited from earlier work
SARS-CoV-2 [17] = conditions: Calu-3 2B4 cells; cited from earlier work
[18] = in vivo, rhesus monkeys; cited from earlier work
[19] = Severe acute respiratory syndrome coronavirus 2, Huh7.5, 48 h
[20] = Severe acute respiratory syndrome coronavirus 2, Calu-3, 48 h

| SMILES | Selectivity index [1] | CC50 (in vitro [2]) [nM] | EC90 [3] [nM] | CC50 (in vitro [4]) [nM] | EC50 [5] [nM] | Selectivity index [5] | EC50 [5, 19] [nM] | EC90 [5, 19] [nM] | EC50 (human coronavirus 229E) [nM] | EC90 (human coronavirus 229E) [nM] | Selectivity index [7] | EC50 [7] [nM] | EC90 [7] [nM] | Selectivity index ([3]; PSC-human lung cells) | Selectivity index [10] | EC50 [10, 20] [nM] | EC90 [10, 20] [nM] | CC50 (in vitro [11]) [nM] | CC50 (in vitro [12]) [nM] | CC50 (in vitro [13]) [nM] | also measured |
| --- | --- | --- | --- | --- | --- | --- | --- | --- | --- | --- | --- | --- | --- | --- | --- | --- | --- | --- | --- | --- | --- |
| CCCCCCCCCCCCCCCCOCCCOP(=O)(O)OC[C@H]1O[C@@](C#N)(c2ccc3c(N)ncnn23)[C@H](O)[C@@H]1O [HDP-P-RVn, {(2R,3S,4R,5R)-5-(4-aminopyrrolo[2,1-f][1,2, 4]triazin-7-yl)-5-cyano-3,4-dihydroxytetrahydrofuran-2-yl}methyl [3-(hexadecyloxy)propyl] hydrogen phosphate] | >158 | > 100000 | 940 | > 100000 | 190 | >526 | < 200 | 400 | – | – | – | – | – | – | – | – | – | – | – | – | – |
| CCCCCCCCCCCCCCCCCCOC[C@H](COP(=O)(O)OC[C@H]1O[C@@](C#N)(c2ccc3c(N)ncnn23)[C@H](O)[C@@H]1O)OCc1ccccc1 [ODBG-P-RVn, {(2R,3S,4R,5R)-5-(4-aminopyrrolo[2,1-f][1,2, 4]triazin-7-yl)-5-cyano-3,4-dihydroxytetrahydrofuran-2-yl]methyl [(R)-2-(benzyloxy)-3-(octadecyloxy)propyl] hydrogen phosphate] | 699 | 97900 | 260 | – | – | 449 | < 200 | 150 | 150 | 540 | 295 | 300 | 330 | 410 | 327 | < 350 | 330 | – | – | – | half-life (in vitro [6]): > 24 h; tolerability ([8]; Syrian hamsters, oral gavage every 12 h for 7 days, 16.9 and 13.2 mg/kg): well tolerated; also recorded: well tolerated, and no adverse clinical signs were noted; plasma level of ODBG-P-RVn relative to its EC90 ([8]; Syrian hamsters, oral, at 12 h, days 1 and 7, EC90 in all cell lines studied): above the 90% effective concentration (EC90); also recorded: higher than the EC90; Tmax ([8]; Syrian, hamster, plasma, po): 1 h; CC50 (in vitro [9]): 61500 to 98200 nM |
| CCCCCCCCCCCCCCCCCCOCCOP(=O)(O)OC[C@H]1O[C@@](C#N)(c2ccc3c(N)ncnn23)[C@H](O)[C@@H]1O [ODE-P-RVn, {(2R,3S,4R,5R)-5-(4-aminopyrrolo[2,1-f][1,2, 4]triazin-7-yl)-5-cyano-3,4-dihydroxytetrahydrofuran-2-yl}methyl [2-(octadecyloxy)ethyl] hydrogen phosphate] | >333 | > 100000 | 700 | > 100000 | 190 | >526 | < 200 | 370 | – | – | >129 | 770 | 1250 | >454 | 290 | < 350 | 640 | > 100000 | 98700 | > 100000 | EC50 ([3]; PSC-human lung cells, […]): 220 nM; EC50 [10]: 340 nM |
| CCC(CC)COC(=O)[C@H](C)N[P@](=O)(OC[C@H]1O[C@@](C#N)(c2ccc3c(N)ncnn23)[C@H](O)[C@@H]1O)Oc1ccccc1 [RDV, remdesivir, reference compound] | – | 101000 | 230 | – | – | – | 60 | 120 | 40 | 260 | – | 170 | 280 | – | – | 230 | 310 | – | – | – | persistence in plasma after intravenous infusion ([14]; in vivo, COVID-19 patients): less than 2 h; drop of plasma level after the intravenous infusion stopped ([14]; two patients with COVID-19, 1 h after the infusion stopped): > 90%; half-life (t1/2) in human plasma [15]: 1.15 h; EC50 (SARS-CoV-2 [16]): 10 nM; EC50 (SARS-CoV-2 [17]): 280 nM; persistence in plasma after intravenous infusion [18]: less than 2 h |
| N#C[C@@]1(c2ccc3c(N)ncnn23)O[C@H](CO)[C@@H](O)[C@H]1O [RVn, remdesivir nucleoside, reference compound] | – | > 100000 | 2620 | > 100000 | – | >312 | 320 | 730 | – | – | >104 | 960 | 1750 | >135 | >666 | 150 | 180 | > 100000 | > 100000 | > 100000 | – |
